Data reported in ChEMBL document CHEMBL1145150, “Synthesis and biological activity of nitronyl nitroxide containing peptides” (J Med Chem, 2005).
Residues, ends and D or L forms follow the SMILES beside them. *: point of attachment. X1 = CC1(C)N(O)C(c2ccc(OCC(=O)*)cc2)=[N+]([O-])C1(C)C

How the values were obtained:
[1] = species: Oryctolagus cuniculus; experiment: Fibrinolytic activity (0.2 ug) determined in fibrinogen-agarose mixture coagulated with […] of thrombin; assay type: functional
Summary of the method: (§1)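 Plates were cast from equal volumes of 0.3% rabbit fibrinogen and 0.95% agarose, both in 50 mM sodium barbiturate buffer (pH 7.8), clotted with thrombin (100 IU/mL) and held 30 min at 4 °C. Wells 5 mm across were punched and loaded with 30 µL of saline, urokinase or test agent. Fibrinolysis was expressed as lysis area.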

[2] = species: Oryctolagus cuniculus; experiment: Fibrinolytic activity (0.4 ug) determined in fibrinogen-agarose mixture coagulated with […] of thrombin; assay type: functional; summary of the method: as §1
[3] = species: Oryctolagus cuniculus; experiment: Fibrinolytic activity (0.7 ug) determined in fibrinogen-agarose mixture coagulated with […] of thrombin; assay type: functional; summary of the method: as §1
[4] = species: Rattus norvegicus; experiment: Concentration of compound (1 umol/L) required to inhibit acetylcholine-induced vasorelaxation of rat aortic strip relative to control; assay type: functional, Aorta
[5] = species: Rattus norvegicus; experiment: Concentration of compound (0.1 umol/L) required to inhibit acetylcholine-induced vasorelaxation of rat aortic strip relative to control; assay type: functional, Aorta
[6] = species: Rattus norvegicus; experiment: Concentration of compound (0.01 umol/L) required to inhibit acetylcholine-induced vasorelaxation of rat aortic strip relative to control; assay type: functional, Aorta
[7] = tested on: PC-12; experiment: Free radical scavenging activity of compound (50 uM) evaluated against […] in PC12 cells; assay type: functional, cell-based; conditions: Rattus norvegicus
[8] = species: Oryctolagus cuniculus; experiment: Effect (2.1 ug) on euglobulin clot lysis time determined using rabbit euglobulin; assay type: functional
Summary of the method: (§2)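 Rabbit plasma was diluted 1:20 in distilled water and precipitated at pH 5.7 with 0.25% acetic acid for 30 min at 4 °C. It was spun at 2000g for 15 min, and the euglobulin pellet was resuspended to the original plasma volume in 50 mM sodium barbiturate buffer (pH 7.8; 1.66 mM CaCl₂, 0.68 mM MgCl₂, 93.96 mM NaCl). Saline, urokinase or test agent was added to the clots, and time to clot lysis was read in a microplate.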

[9] = species: Oryctolagus cuniculus; experiment: Effect (0.6 ug) on euglobulin clot lysis time determined using rabbit euglobulin; assay type: functional; summary of the method: as §2
[10] = species: Oryctolagus cuniculus; experiment: Effect (1.1 ug) on euglobulin clot lysis time determined using rabbit euglobulin; assay type: functional; summary of the method: as §2
[11] = tested on: PC-12; experiment: Free radical scavenging activity of compound (50 uM) evaluated against OH in PC12 cells; assay type: functional, cell-based; conditions: Rattus norvegicus
Summary of the method: (§3)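 PC12 cells were grown in DMEM with 10% heat-inactivated horse serum, 5% FBS and 1.0 mM pyruvate at 37 °C and 5% CO₂. Cells were seeded at 20 000/well on poly-L-lysine and attached 24 h, then pretreated 1 h with 12.5–200 µM compound. Insults were: NO, 2 mM nitroprusside for 2 h, then 14 h in fresh medium; H₂O₂, 1 mM for 1 h; OH, 1 mM H₂O₂/30 µM Fe(II) for 1 h. Survival was read by MTT.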

[12] = tested on: PC-12; experiment: Free radical scavenging activity of compound (50 uM) evaluated against hydrogen peroxide in PC12 cells; assay type: functional, cell-based; conditions: Rattus norvegicus; summary of the method: as §3
[13] = tested on: Rattus norvegicus; experiment: Thrombolytic activity (15.0 umol/kg) expressed as the reduction of thrombus mass determined in male wistar rats; assay type: functional
Summary of the method: (§4)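 Male Wistar rats (200–300 g) were anesthetized with pentobarbital sodium (80.0 mg/kg i.p.). A steel helix was left for 15 min in 1.0 mL of carotid blood, then weighed. It was placed in a heparin-filled (50 IU/mL) polyethylene shunt into the left jugular vein. Heparin and then the test agent were injected through the shunt. Blood circulated 90 min, the helix was reweighed, and thrombus mass reduction was recorded (ANOVA).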

[14] = tested on: Rattus norvegicus; experiment: Thrombolytic activity (5.0 umol/kg) expressed as the reduction of thrombus mass determined in male wistar rats; assay type: functional; summary of the method: as §4
[15] = tested on: Rattus norvegicus; experiment: Thrombolytic activity (10.0 umol/kg) expressed as the reduction of thrombus mass determined in male wistar rats; assay type: functional; summary of the method: as §4
[16] = species: Oryctolagus cuniculus; experiment: Fibrinolytic activity (1.3 ug) determined in fibrinogen-agarose mixture coagulated with […] of thrombin; assay type: functional; summary of the method: as §1
[17] = species: Oryctolagus cuniculus; experiment: Effect (1.3 ug) on euglobulin clot lysis time determined using rabbit euglobulin; assay type: functional; summary of the method: as §2
[18] = species: Oryctolagus cuniculus; experiment: Fibrinolytic activity (0.8 ug) determined in fibrinogen-agarose mixture coagulated with […] of thrombin; assay type: functional; summary of the method: as §1
[19] = tested on: PC-12; experiment: Free radical scavenging activity of compound (200 uM) evaluated against […] in PC12 cells; assay type: functional, cell-based; conditions: Rattus norvegicus
[20] = species: Oryctolagus cuniculus; experiment: Effect (2.3 ug) on euglobulin clot lysis time determined using rabbit euglobulin; assay type: functional; summary of the method: as §2
[21] = tested on: PC-12; experiment: Free radical scavenging activity of compound (200 uM) evaluated against OH in PC12 cells; assay type: functional, cell-based; conditions: Rattus norvegicus; summary of the method: as §3
[22] = tested on: PC-12; experiment: Free radical scavenging activity of compound (200 uM) evaluated against hydrogen peroxide in PC12 cells; assay type: functional, cell-based; conditions: Rattus norvegicus; summary of the method: as §3
[23] = tested on: Rattus norvegicus; experiment: Thrombolytic activity (1 umol/kg) expressed as the reduction of thrombus mass determined in male wistar rats; assay type: functional; summary of the method: as §4
[24] = tested on: Rattus norvegicus; experiment: Thrombolytic activity (5 umol/kg) expressed as the reduction of thrombus mass determined in male wistar rats; assay type: functional; summary of the method: as §4
[25] = tested on: Rattus norvegicus; experiment: Thrombolytic activity (10 umol/kg) expressed as the reduction of thrombus mass determined in male wistar rats; assay type: functional; summary of the method: as §4
[26] = tested on: PC-12; experiment: Free radical scavenging activity of compound (25 uM) evaluated against […] in PC12 cells; assay type: functional, cell-based; conditions: Rattus norvegicus
[27] = tested on: PC-12; experiment: Free radical scavenging activity of compound (25 uM) evaluated against hydrogen peroxide in PC12 cells; assay type: functional, cell-based; conditions: Rattus norvegicus; summary of the method: as §3
[28] = species: Oryctolagus cuniculus; experiment: Effect (2.2 ug) on euglobulin clot lysis time determined using rabbit euglobulin; assay type: functional; summary of the method: as §2
[29] = tested on: PC-12; experiment: Free radical scavenging activity of compound (25 uM) evaluated against OH in PC12 cells; assay type: functional, cell-based; conditions: Rattus norvegicus; summary of the method: as §3
[30] = species: Oryctolagus cuniculus; experiment: Fibrinolytic activity (1.4 ug) determined in fibrinogen-agarose mixture coagulated with […] of thrombin; assay type: functional; summary of the method: as §1
[31] = species: Oryctolagus cuniculus; experiment: Effect (1.4 ug) on euglobulin clot lysis time determined using rabbit euglobulin; assay type: functional; summary of the method: as §2
[32] = tested on: PC-12; experiment: Free radical scavenging activity of compound (12.5 uM) evaluated against OH in PC12 cells; assay type: functional, cell-based; conditions: Rattus norvegicus; summary of the method: as §3
[33] = tested on: PC-12; experiment: Free radical scavenging activity of compound (12.5 uM) evaluated against nitric oxide in PC12 cells; assay type: functional, cell-based; conditions: Rattus norvegicus; summary of the method: as §3
[34] = species: Oryctolagus cuniculus; experiment: Effect (0.8 ug) on euglobulin clot lysis time determined using rabbit euglobulin; assay type: functional; summary of the method: as §2
[35] = tested on: PC-12; experiment: Free radical scavenging activity of compound (12.5 uM) evaluated against hydrogen peroxide in PC12 cells; assay type: functional, cell-based; conditions: Rattus norvegicus; summary of the method: as §3
[36] = species: Rattus norvegicus; experiment: Concentration of compound (1 uM) required to inhibit acetylcholine-induced vasorelaxation of rat aortic strip relative to control; assay type: functional, Aorta
[37] = species: Oryctolagus cuniculus; experiment: Fibrinolytic activity (1.5 ug) determined in fibrinogen-agarose mixture coagulated with […] of thrombin; assay type: functional; summary of the method: as §1
[38] = species: Oryctolagus cuniculus; experiment: Effect (1.5 ug) on euglobulin clot lysis time determined using rabbit euglobulin; assay type: functional; summary of the method: as §2
[39] = species: Oryctolagus cuniculus; experiment: Fibrinolytic activity (5 IU)) determined in fibrinogen-agarose mixture coagulated with […] of thrombin; assay type: functional; summary of the method: as §1
[40] = species: Oryctolagus cuniculus; experiment: Effect (5 IU) on euglobulin clot lysis time determined using rabbit euglobulin; assay type: functional; summary of the method: as §2
[41] = tested on: Rattus norvegicus; experiment: Thrombolytic activity (20 000 IU/kg) expressed as the reduction of thrombus mass determined in male wistar rats; assay type: functional, organism-based; summary of the method: as §4

C[C@H](NC(=O)[C@@H]1CCCN1C(=O)[C@H](CCCN=C(N)N)NC(=O)CNC(=O)COc1ccc(C2=[N+]([O-])C(C)(C)C(C)(C)N2O)cc1)C(=O)N[C@@H](CCCCN)C(=O)O (X1-GRPAK-OH)
Lysis area [1]: 175.04 mm.mm
Lysis area [2]: 196.87 mm.mm
Lysis area [3]: 217.35 mm.mm
Inhibition [4]: 96%
Inhibition [5]: 80.9%
Inhibition [6]: 69.3%
EC50 [7]: 92.3 µM
ECLT [8]: 105.01 min
ECLT [9]: 147.22 min
ECLT [10]: 126.51 min
EC50 [11]: 95.4 µM
EC50 [12]: 25.4 µM
Reduction [13]: 26.64 mg
Reduction [14]: 16.34 mg
Reduction [15]: 19.7 mg

C[C@H](NC(=O)[C@@H]1CCCN1C(=O)[C@H](CCCN=C(N)N)NC(=O)CN)C(=O)N[C@@H](CCCCN)C(=O)O (H-GRPAK-OH)
Lysis area [16]: 230.54 mm.mm
Inhibition [4]: 9.2%
ECLT [17]: 91.09 min
Reduction [15]: 25.82 mg

C[C@H](NC(=O)[C@@H]1CCCN1C(=O)[C@H](CCCN=C(N)N)NC(=O)[C@H](CCC(N)=O)NC(=O)COc1ccc(C2=[N+]([O-])C(C)(C)C(C)(C)N2O)cc1)C(=O)N[C@@H](CCCCN)C(=O)O (X1-QRPAK-OH)
Lysis area [1]: 195.38 mm.mm
Lysis area [2]: 215.12 mm.mm
Lysis area [18]: 230.15 mm.mm
Inhibition [4]: 95.6%
Inhibition [5]: 80.1%
Inhibition [6]: 68.3%
EC50 [19]: 91.8 µM
ECLT [9]: 136 min
ECLT [10]: 117.96 min
ECLT [20]: 100.09 min
EC50 [21]: 94.2 µM
EC50 [22]: 74.6 µM
Reduction [23]: 16.4 mg
Reduction [24]: 20.43 mg
Reduction [25]: 28.85 mg

C[C@H](NC(=O)COc1ccc(C2=[N+]([O-])C(C)(C)C(C)(C)N2O)cc1)C(=O)N[C@@H](CCCN=C(N)N)C(=O)N1CCC[C@H]1C(=O)N[C@@H](C)C(=O)N[C@@H](CCCCN)C(=O)O (X1-ARPAK-OH)
Lysis area [1]: 172.33 mm.mm
Lysis area [2]: 194.54 mm.mm
Lysis area [18]: 215.23 mm.mm
Inhibition [4]: 92.9%
Inhibition [5]: 78.6%
Inhibition [6]: 66.8%
EC50 [26]: 89.1 µM
EC50 [27]: 28.1 µM
ECLT [9]: 145.61 min
ECLT [10]: 123.32 min
ECLT [28]: 104.12 min
EC50 [29]: 98.1 µM
Reduction [13]: 26.88 mg
Reduction [14]: 16.27 mg
Reduction [15]: 19.91 mg

C[C@H](N)C(=O)N[C@@H](CCCN=C(N)N)C(=O)N1CCC[C@H]1C(=O)N[C@@H](C)C(=O)N[C@@H](CCCCN)C(=O)O (H-ARPAK-OH)
Lysis area [30]: 212.78 mm.mm
Inhibition [4]: 9.5%
ECLT [31]: 96.38 min
Reduction [15]: 18.54 mg

CC1(C)N(O)C(c2ccc(OCC(=O)O)cc2)=[N+]([O-])C1(C)C
Lysis area [18]: 23.96 mm.mm
EC50 [32]: 99.9 µM
EC50 [33]: 91.2 µM
ECLT [34]: 218.56 min
EC50 [35]: 30.2 µM
Inhibition [36]: 99.2%
Reduction [15]: 15.89 mg

C[C@H](NC(=O)[C@@H]1CCCN1C(=O)[C@H](CCCN=C(N)N)NC(=O)[C@@H](N)CCC(N)=O)C(=O)N[C@@H](CCCCN)C(=O)O (H-QRPAK-OH)
Lysis area [37]: 223.99 mm.mm
Inhibition [4]: 8.9%
ECLT [38]: 93.01 min
Reduction [15]: 21.17 mg

UROKINASE
Lysis area [39]: 224 mm.mm
ECLT [40]: 126 min
Reduction [41]: 25.4 mg
